Source: ChEMBL document CHEMBL1138525 (J Med Chem, 2009)
Activity calls are given as the source filed them. The calls are words filed in the database; no cut-off is given here.

Key:
P2Y purinoceptor 2 [1] = target: P2Y purinoceptor 2 (Homo sapiens, UniProt P41231, Y114A); assay: Agonist activity at N-terminal HA epitope-tagged human P2Y2 receptor Y114A mutant expressed in human 1321N1 cells assessed as increase in intracellular calcium level; assay type: functional, cell-based
Method in brief: (§1)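 1321N1 astrocytoma cells stably expressing mutant receptor (retroviral transfection, G418 selection), loaded with Oregon Green BAPTA-1/AM in Krebs-HEPES pH 7.4 for 1 h at room temperature. Plated at 150000 cells/well and held 20 min at 28 °C in the dark. Efficacy relative to 100 µM carbachol.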

P2Y purinoceptor 2 [2] = target: P2Y purinoceptor 2 (Homo sapiens, UniProt P41231, S296A); assay: Agonist activity at N-terminal HA epitope-tagged human P2Y2 receptor S296A mutant expressed in human 1321N1 cells assessed as increase in intracellular calcium level; assay type: functional, cell-based
Sequence of P2Y purinoceptor 2 (Homo sapiens, UniProt P41231, S296A) (P41231 whole entry S296A): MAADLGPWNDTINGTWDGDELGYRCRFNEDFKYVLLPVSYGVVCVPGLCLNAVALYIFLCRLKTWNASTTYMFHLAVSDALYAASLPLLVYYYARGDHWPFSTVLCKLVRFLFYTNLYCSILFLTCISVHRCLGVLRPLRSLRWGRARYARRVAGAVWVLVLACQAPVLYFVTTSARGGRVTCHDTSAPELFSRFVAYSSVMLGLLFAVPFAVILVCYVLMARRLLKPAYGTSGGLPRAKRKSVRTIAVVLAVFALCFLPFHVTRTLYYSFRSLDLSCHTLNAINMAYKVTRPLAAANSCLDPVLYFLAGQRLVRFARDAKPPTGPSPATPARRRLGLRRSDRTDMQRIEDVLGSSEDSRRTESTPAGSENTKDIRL
Method in brief: (§2)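 Retrovirally transduced stable 1321N1 astrocytoma lines (wild-type lines of differing expression, or mutants) in suspension, loaded with Oregon Green BAPTA-1/AM for 1 h at room temperature. Cells were plated at 150000 per well in Krebs-HEPES pH 7.4 and held 20 min at 28 °C in the dark.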

[3] = tested on: P2Y purinoceptor 2 (Homo sapiens), P41231 [R177A]; assay: Agonist activity at N-terminal HA epitope-tagged human P2Y2 receptor R177A mutant expressed in human 1321N1 cells assessed as increase in intracellular calcium level relative to carbachol; assay type: functional, cell-based
Sequence of P2Y purinoceptor 2 (Homo sapiens), P41231 [R177A] (P41231 whole entry R177A): as the sequence (P41231 whole entry S296A) above, with R177A, A296S counted along it
Method in brief: (§3)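 Retrovirally transduced stable 1321N1 astrocytoma lines (wild-type lines of differing expression, or mutants) in suspension, loaded with Oregon Green BAPTA-1/AM for 1 h at room temperature. Cells were plated at 150000 per well in Krebs-HEPES pH 7.4 and held 20 min at 28 °C in the dark. Agonist was then injected, with fluorescence read at ex 485/em 520 nm for 60 × 0.4 s.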

P2Y purinoceptor 2 [4] = target: P2Y purinoceptor 2 (Homo sapiens, UniProt P41231, R194H); assay: Agonist activity at N-terminal HA epitope-tagged human P2Y2 receptor R194H mutant expressed in human 1321N1 cells assessed as increase in intracellular calcium level; assay type: functional, cell-based; method in brief: as §1
Sequence of P2Y purinoceptor 2 (Homo sapiens, UniProt P41231, R194H) (P41231 whole entry R194H): as the sequence (P41231 whole entry S296A) above, with R194H, A296S counted along it

[5] = tested on: P2Y purinoceptor 2 (Homo sapiens), P41231 [S296A]; assay: Agonist activity at N-terminal HA epitope-tagged human P2Y2 receptor S296A mutant expressed in human 1321N1 cells assessed as increase in intracellular calcium level relative to carbachol; assay type: functional, cell-based; method in brief: as §3
Sequence of P2Y purinoceptor 2 (Homo sapiens), P41231 [S296A] (P41231 whole entry S296A): as the sequence (P41231 whole entry S296A) above

P2Y purinoceptor 2 [6] = target: T1, P2Y purinoceptor 2 (Homo sapiens, UniProt P41231); assay: Agonist activity at N-terminal HA epitope-tagged wild type 3 human P2Y2 receptor expressed in human 1321N1 cells assessed as increase in intracellular calcium level relative to carbachol; assay type: functional, cell-based; method in brief: as §3
T1 sequence (P41231 whole entry): as the sequence (P41231 whole entry S296A) above, with A296S counted along it

P2Y purinoceptor 2 [7] = target: P2Y purinoceptor 2 (Homo sapiens, UniProt P41231, C278S); assay: Agonist activity at N-terminal HA epitope-tagged human P2Y2 receptor C278S mutant expressed in human 1321N1 cells assessed as increase in intracellular calcium level; assay type: functional, cell-based; method in brief: as §1
Sequence of P2Y purinoceptor 2 (Homo sapiens, UniProt P41231, C278S) (P41231 whole entry C278S): as the sequence (P41231 whole entry S296A) above, with C278S, A296S counted along it

P2Y purinoceptor 2 [8] = target: P2Y purinoceptor 2 (Homo sapiens, UniProt P41231, Y118A); assay: Agonist activity at N-terminal HA epitope-tagged human P2Y2 receptor Y118A mutant expressed in human 1321N1 cells assessed as increase in intracellular calcium level; assay type: functional, cell-based; method in brief: as §1
Sequence of P2Y purinoceptor 2 (Homo sapiens, UniProt P41231, Y118A) (P41231 whole entry Y118A): as the sequence (P41231 whole entry S296A) above, with Y118A, A296S counted along it

[9] = tested on: P2Y purinoceptor 2 (Homo sapiens), P41231 [C278S]; assay: Agonist activity at N-terminal HA epitope-tagged human P2Y2 receptor C278S mutant expressed in human 1321N1 cells assessed as increase in intracellular calcium level relative to carbachol; assay type: functional, cell-based; method in brief: as §3
Sequence of P2Y purinoceptor 2 (Homo sapiens), P41231 [C278S] (P41231 whole entry C278S): as the sequence (P41231 whole entry S296A) above, with C278S, A296S counted along it

[10] = tested on: P2Y purinoceptor 2 (Homo sapiens), P41231 [Y198A]; assay: Agonist activity at N-terminal HA epitope-tagged human P2Y2 receptor Y198A mutant expressed in human 1321N1 cells assessed as increase in intracellular calcium level relative to carbachol; assay type: functional, cell-based; method in brief: as §3
Sequence of P2Y purinoceptor 2 (Homo sapiens), P41231 [Y198A] (P41231 whole entry Y198A): as the sequence (P41231 whole entry S296A) above, with Y198A, A296S counted along it

[11] = tested on: P2Y purinoceptor 2 (Homo sapiens), P41231 [Y114A]; assay: Agonist activity at N-terminal HA epitope-tagged human P2Y2 receptor Y114A mutant expressed in human 1321N1 cells assessed as increase in intracellular calcium level relative to carbachol; assay type: functional, cell-based; method in brief: as §3
Sequence of P2Y purinoceptor 2 (Homo sapiens), P41231 [Y114A] (P41231 whole entry Y114A): as the sequence (P41231 whole entry S296A) above, with Y114A, A296S counted along it

[12] = tested on: P2Y purinoceptor 2 (Homo sapiens), P41231 [Y118A]; assay: Agonist activity at N-terminal HA epitope-tagged human P2Y2 receptor Y118A mutant expressed in human 1321N1 cells assessed as increase in intracellular calcium level relative to carbachol; assay type: functional, cell-based; method in brief: as §3
Sequence of P2Y purinoceptor 2 (Homo sapiens), P41231 [Y118A] (P41231 whole entry Y118A): as the sequence (P41231 whole entry S296A) above, with Y118A, A296S counted along it

P2Y purinoceptor 2 [13] = target: T1, P2Y purinoceptor 2; assay: Agonist activity at N-terminal HA epitope-tagged wild type 3 human P2Y2 receptor expressed in human 1321N1 cells assessed as increase in intracellular calcium level; assay type: functional, cell-based; method in brief: as §2
P2Y purinoceptor 2 [14] = target: P2Y purinoceptor 2 (Homo sapiens, UniProt P41231, R177A/R180A); assay: Agonist activity at N-terminal HA epitope-tagged human P2Y2 receptor R177A_R180A double mutant expressed in human 1321N1 cells assessed as increase in intracellular calcium level; assay type: functional, cell-based; method in brief: as §1
Sequence of P2Y purinoceptor 2 (Homo sapiens, UniProt P41231, R177A/R180A) (P41231 whole entry R177A/R180A): as the sequence (P41231 whole entry S296A) above, with R177A, R180A, A296S counted along it

[15] = tested on: P2Y purinoceptor 2 (Homo sapiens), P41231 [R194H]; assay: Agonist activity at N-terminal HA epitope-tagged human P2Y2 receptor R194H mutant expressed in human 1321N1 cells assessed as increase in intracellular calcium level relative to carbachol; assay type: functional, cell-based; method in brief: as §3
Sequence of P2Y purinoceptor 2 (Homo sapiens), P41231 [R194H] (P41231 whole entry R194H): as the sequence (P41231 whole entry S296A) above, with R194H, A296S counted along it

P2Y purinoceptor 2 [16] = target: P2Y purinoceptor 2 (Homo sapiens, UniProt P41231, R180A); assay: Agonist activity at N-terminal HA epitope-tagged human P2Y2 receptor R180A mutant expressed in human 1321N1 cells assessed as increase in intracellular calcium level; assay type: functional, cell-based; method in brief: as §1
Sequence of P2Y purinoceptor 2 (Homo sapiens, UniProt P41231, R180A) (P41231 whole entry R180A): as the sequence (P41231 whole entry S296A) above, with R180A, A296S counted along it

[17] = tested on: P2Y purinoceptor 2 (Homo sapiens), P41231 [R180A]; assay: Agonist activity at N-terminal HA epitope-tagged human P2Y2 receptor R180A mutant expressed in human 1321N1 cells assessed as increase in intracellular calcium level relative to carbachol; assay type: functional, cell-based; method in brief: as §3
Sequence of P2Y purinoceptor 2 (Homo sapiens), P41231 [R180A] (P41231 whole entry R180A): as the sequence (P41231 whole entry S296A) above, with R180A, A296S counted along it

[18] = tested on: P2Y purinoceptor 2 (Homo sapiens), P41231 [R272A]; assay: Agonist activity at N-terminal HA epitope-tagged human P2Y2 receptor R272A mutant expressed in human 1321N1 cells assessed as increase in intracellular calcium level up to 300 uM relative to carbachol; assay type: functional, cell-based; method in brief: as §3
Sequence of P2Y purinoceptor 2 (Homo sapiens), P41231 [R272A] (P41231 whole entry R272A): as the sequence (P41231 whole entry S296A) above, with R272A, A296S counted along it

P2Y purinoceptor 2 [19] = target: P2Y purinoceptor 2 (Homo sapiens, UniProt P41231, Y198A); assay: Agonist activity at N-terminal HA epitope-tagged human P2Y2 receptor Y198A mutant expressed in human 1321N1 cells assessed as increase in intracellular calcium level; assay type: functional, cell-based; method in brief: as §1
Sequence of P2Y purinoceptor 2 (Homo sapiens, UniProt P41231, Y198A) (P41231 whole entry Y198A): as the sequence (P41231 whole entry S296A) above, with Y198A, A296S counted along it

P2Y purinoceptor 2 [20] = target: T1, P2Y purinoceptor 2; assay: Agonist activity at N-terminal HA epitope-tagged wild type 4 human P2Y2 receptor expressed in human 1321N1 cells assessed as increase in intracellular calcium level relative to carbachol; assay type: functional, cell-based; method in brief: as §3
[21] = tested on: P2Y purinoceptor 2 (Homo sapiens), P41231 [R177A,R180A]; assay: Agonist activity at N-terminal HA epitope-tagged human P2Y2 receptor R177A_R180A double mutant expressed in human 1321N1 cells assessed as increase in intracellular calcium level relative to carbachol; assay type: functional, cell-based; method in brief: as §3
Sequence of P2Y purinoceptor 2 (Homo sapiens), P41231 [R177A,R180A] (P41231 whole entry R177A/R180A): as the sequence (P41231 whole entry S296A) above, with R177A, R180A, A296S counted along it

P2Y purinoceptor 2 [22] = target: P2Y purinoceptor 2 (Homo sapiens, UniProt P41231, R177A); assay: Agonist activity at N-terminal HA epitope-tagged human P2Y2 receptor R177A mutant expressed in human 1321N1 cells assessed as increase in intracellular calcium level; assay type: functional, cell-based; method in brief: as §1
Sequence of P2Y purinoceptor 2 (Homo sapiens, UniProt P41231, R177A) (P41231 whole entry R177A): as the sequence (P41231 whole entry S296A) above, with R177A, A296S counted along it

[23] = tested on: P2Y purinoceptor 2 (Homo sapiens), P41231 [UNDEFINED MUTATION]; assay: Ratio of efficacy for N-terminal HA epitope-tagged human P2Y2 receptor R194H mutant to efficacy for wild type 3 human P2Y2 receptor
Sequence of P2Y purinoceptor 2 (Homo sapiens), P41231 [UNDEFINED MUTATION] (P41231 whole entry, looked up, stated change not applied): as the sequence (P41231 whole entry S296A) above, with A296S counted along it

P2Y purinoceptor 2 [24] = target: T1, P2Y purinoceptor 2; assay: Agonist activity at N-terminal HA epitope-tagged wild type 4 human P2Y2 receptor expressed in human 1321N1 cells assessed as increase in intracellular calcium level; assay type: functional, cell-based; method in brief: as §2
P2Y purinoceptor 2 [25] = target: P2Y purinoceptor 2 (Homo sapiens, UniProt P41231, R272A); assay: Agonist activity at N-terminal HA epitope-tagged human P2Y2 receptor R272A mutant expressed in human 1321N1 cells assessed as increase in intracellular calcium level; assay type: functional, cell-based; method in brief: as §1
Sequence of P2Y purinoceptor 2 (Homo sapiens, UniProt P41231, R272A) (P41231 whole entry R272A): as the sequence (P41231 whole entry S296A) above, with R272A, A296S counted along it

[26] = tested on: P2Y purinoceptor 2 (Homo sapiens), P41231 [UNDEFINED MUTATION]; assay: Ratio of EC50 for N-terminal HA epitope-tagged human P2Y2 receptor C278S mutant to EC50 for wild type 3 human P2Y2 receptor
1321-N1 = assay: Effect on intracellular calcium level in non transfected human 1321N1 cells; assay type: functional, cell-based
P2Y purinoceptor 2 [27] = target: T1, P2Y purinoceptor 2; assay: Agonist activity at N-terminal HA epitope-tagged wild type 1 human P2Y2 receptor expressed in human 1321N1 cells assessed as increase in intracellular calcium level; assay type: functional, cell-based; method in brief: as §3
P2Y purinoceptor 2 [28] = target: T1, P2Y purinoceptor 2; assay: Agonist activity at N-terminal HA epitope-tagged wild type human P2Y2 receptor expressed in human 1321N1 cells assessed as increase in intracellular calcium level; assay type: functional, cell-based; method in brief: as §3
[29] = tested on: P2Y purinoceptor 2 (Homo sapiens), P41231 [R272A]; assay: Agonist activity at N-terminal HA epitope-tagged human P2Y2 receptor R272A mutant expressed in human 1321N1 cells assessed as increase in intracellular calcium level relative to carbachol; assay type: functional, cell-based; method in brief: as §3

Sequence of P2Y purinoceptor 2 (Homo sapiens, UniProt P41231, Y114A) (P41231 whole entry Y114A): as the sequence (P41231 whole entry S296A) above, with Y114A, A296S counted along it

SMILES	EC50 (P2Y purinoceptor 2 [1])	EC50 (P2Y purinoceptor 2 [2])	Efficacy [3]	EC50 (P2Y purinoceptor 2 [4])	Efficacy [5]	Efficacy (P2Y purinoceptor 2 [6])	EC50 (P2Y purinoceptor 2 [7])	EC50 (P2Y purinoceptor 2 [8])	Efficacy [9]	Efficacy [10]	Efficacy [11]	Efficacy [12]	EC50 (P2Y purinoceptor 2 [13])	EC50 (P2Y purinoceptor 2 [14])	Efficacy [15]	EC50 (P2Y purinoceptor 2 [16])	Efficacy [17]	EC50 (P2Y purinoceptor 2 [19])	Efficacy (P2Y purinoceptor 2 [20])	Efficacy [21]	other results
Nc1ncnc2c1ncn2[C@@H]1O[C@H](COP(=O)(O)OP(=O)(O)OP(=O)(O)OP(=O)(O)OC[C@H]2O[C@@H](n3cnc4c(N)ncnc43)[C@H](O)[C@@H]2O)[C@@H](O)[C@H]1O [DIADENOSINE TETRAPHOSPHATE]	170 nM	> 300000 nM	86%	185 nM	12%	68%	81000 nM	345 nM	inactive	117%	128%	15%	145 nM	665 nM	149%	423 nM	68%	335 nM	100%	98%	Efficacy [18]: inactive; EC50 (P2Y purinoceptor 2 [22]): 1230 nM; Ratio efficacy [23]: 2; EC50 (P2Y purinoceptor 2 [24]): 167 nM; EC50 (P2Y purinoceptor 2 [25]): 740000 nM; Ratio EC50 [26]: 560
O=c1ccn([C@@H]2O[C@H](COP(=O)(O)OP(=O)(O)OP(=O)(O)O)[C@@H](O)[C@H]2O)c(=O)[nH]1 [URIDINE TRIPHOSPHATE]	37.2 nM	> 300000 nM	133%	121 nM	3%	100%	2090 nM	157 nM	86%	128%	107%	43%	80.4 nM	123 nM	127%	138 nM	130%	108 nM	138%	109%	Activity (1321-N1): inactive; EC50 (P2Y purinoceptor 2 [27]): 781 nM; Activity (P2Y purinoceptor 2 [28]): Dose-dependent effect; Efficacy [29]: 99%; EC50 (P2Y purinoceptor 2 [22]): 50.1 nM; EC50 (P2Y purinoceptor 2 [24]): 59 nM; EC50 (P2Y purinoceptor 2 [25]): 20600 nM
